From ChEMBL document CHEMBL3272224, “Synthesis and hypotensive activity of N-alkyl-N"-cyano-N'-pyridylguanidines” (J Med Chem, 1978)
Calls of active or inactive are those of the source. No cut-off for these calls is given here.

Assays:
[1] = system: Rattus norvegicus; assay: Hypotensive activity in po dosed spontaneously hypertensive Wistar-Okamoto rat assessed as dose required to cause 30 mmHg fall of blood pressure administered for 5 days; assay type: functional; settings: 120 h, read-out: MED
[2] = system: Rattus norvegicus; assay: Hypotensive activity in spontaneously hypertensive Wistar-Okamoto rat assessed as maximum change in mean blood pressure at 0.1 mg/kg, po relative to control; assay type: functional
How it was run: (§1)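 Spontaneously hypertensive Wistar-Okamoto rats, five per dose, received compound orally, dissolved or suspended in 0.5% carboxymethylcellulose. Blood pressure was measured indirectly by tail cuff in restrained conscious rats before dosing and at 2, 4, 6, 8, 12 and 24 h. Maximum change was measured after a single administration and given as mean ± error.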

[3] = system: Canis familiaris; assay: Hypotensive activity in conscious renal hypertensive dog assessed as maximum change in mean blood pressure at 0.05 mg/kg, po measured for 8 hrs relative to control; assay type: functional, Canis lupus familiaris
How it was run: (§2)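 Renal hypertensive dogs, conscious, dosed orally in soft gelatin capsules, three dogs per dose. Mean blood pressure was taken indirectly with an Arteriosonde, standing animals in a semi-insonorized room, just before dosing and then hourly for 8 h. Maximum change was measured after a single administration and given as mean ± error.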

[4] = system: Rattus norvegicus; assay: Hypotensive activity in spontaneously hypertensive Wistar-Okamoto rat assessed as time required for persistence of hypotensive effect at 0.01 mg/kg, po; assay type: functional
How it was run: (§3)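 SHR (Wistar-Okamoto), five per dose, were given an oral dose in 0.5% carboxymethylcellulose. Indirect cuff pressure in restrained conscious rats was read before dosing and at 2, 4, 6, 8, 12 and 24 h. Duration (h) was scored while pressure remained 15 mmHg or more below the initial reading.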

[5] = system: Rattus norvegicus; assay: Toxicity in rat assessed as change in cardiac noradrenaline level at 0.1 mg/kg for 5 days; assay type: organism-based, Heart; design: dose 0.1 mg/kg; settings: in vivo, 120 h
How it was run: (§4)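 Rats were given single or repeated (5 days) administration, and cardiac noradrenaline levels were measured.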

[6] = system: Rattus norvegicus; assay: Toxicity in rat assessed as change in cardiac noradrenaline level at 0.1 mg/kg; assay type: organism-based, Heart; design: dose 0.1 mg/kg; settings: in vivo; how it was run: as §4
[7] = Toxicity in po dosed mouse assessed as mortality after 7 days; settings: in vivo
[8] = system: Canis familiaris; assay: Hypotensive activity in conscious renal hypertensive dog assessed as time required for persistence of hypotensive effect at 0.25 mg/kg, po measured for 8 hrs; assay type: functional, Canis lupus familiaris
How it was run: (§5)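 Conscious renal hypertensive dogs received single oral doses in soft gelatin capsules, three per dose. Indirect standing blood pressure was read before dosing and hourly to 8 h. Duration (h) was the time the pressure stayed 15 mmHg or more below the initial value, which was taken as persistence of the hypotensive effect.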

[9] = species: Felis catus; assay: Hypotensive activity in decerebrated cat; assay type: functional, organism-based
[10] = system: Canis familiaris; assay: Hypotensive activity in conscious renal hypertensive dog assessed as maximum change in mean blood pressure at 0.25 mg/kg, po measured for 8 hrs relative to control; assay type: functional, Canis lupus familiaris; how it was run: as §2
[11] = system: Canis familiaris; assay: Hypotensive activity in conscious renal hypertensive dog assessed as maximum change in mean blood pressure at 0.1 mg/kg, po measured for 8 hrs relative to control; assay type: functional, Canis lupus familiaris; how it was run: as §2
[12] = system: Rattus norvegicus; assay: Hypotensive activity in spontaneously hypertensive Wistar-Okamoto rat assessed as time required for persistence of hypotensive effect at 0.1 mg/kg, po; assay type: functional; how it was run: as §3
[13] = system: Canis familiaris; assay: Hypotensive activity in conscious renal hypertensive dog assessed as time required for persistence of hypotensive effect at 0.1 mg/kg, po measured for 8 hrs; assay type: functional, Canis lupus familiaris; how it was run: as §5
[14] = system: Rattus norvegicus; assay: Hypotensive activity in spontaneously hypertensive Wistar-Okamoto rat assessed as time required for persistence of hypotensive effect at 0.05 mg/kg, po; assay type: functional; how it was run: as §3
[15] = system: Canis familiaris; assay: Hypotensive activity in conscious renal hypertensive dog assessed as time required for persistence of hypotensive effect at 0.05 mg/kg, po measured for 8 hrs; assay type: functional, Canis lupus familiaris; how it was run: as §5
[16] = Toxicity in po dosed Sprague-Dawley rat assessed as mortality after 7 days; assay type: organism-based; settings: in vivo
[17] = system: Rattus norvegicus; assay: Hypotensive activity in spontaneously hypertensive Wistar-Okamoto rat assessed as maximum change in mean blood pressure at 0.05 mg/kg, po relative to control; assay type: functional; how it was run: as §1
[18] = system: Rattus norvegicus; assay: Hypotensive activity in spontaneously hypertensive Wistar-Okamoto rat assessed as maximum change in mean blood pressure at 0.01 mg/kg, po relative to control; assay type: functional; how it was run: as §1
[19] = system: Rattus norvegicus; assay: Hypotensive activity in po dosed spontaneously hypertensive Wistar-Okamoto rat relative to guancydine; assay type: functional
[20] = species: Rattus norvegicus; assay: Toxicity in rat assessed as effect on contraction of nictitating membranes by preganglionic stimulation; assay type: organism-based, Nictitating membrane; settings: in vivo
[21] = system: Canis familiaris; assay: Hypotensive activity in conscious renal hypertensive dog assessed as maximum change in mean blood pressure at 10 mg/kg, po measured for 8 hrs relative to control; assay type: functional, Canis lupus familiaris; how it was run: as §2
[22] = system: Rattus norvegicus; assay: Hypotensive activity in spontaneously hypertensive Wistar-Okamoto rat assessed as maximum change in mean blood pressure at 10 mg/kg, po relative to control; assay type: functional; how it was run: as §1
[23] = system: Rattus norvegicus; assay: Hypotensive activity in spontaneously hypertensive Wistar-Okamoto rat assessed as maximum change in mean blood pressure at 2.5 mg/kg, po relative to control; assay type: functional; how it was run: as §1
[24] = system: Rattus norvegicus; assay: Hypotensive activity in spontaneously hypertensive Wistar-Okamoto rat assessed as time required for persistence of hypotensive effect at 2.5 mg/kg, po; assay type: functional; how it was run: as §3
[25] = system: Canis familiaris; assay: Hypotensive activity in conscious renal hypertensive dog assessed as time required for persistence of hypotensive effect at 5 mg/kg, po measured for 8 hrs; assay type: functional, Canis lupus familiaris; how it was run: as §5
[26] = system: Rattus norvegicus; assay: Hypotensive activity in spontaneously hypertensive Wistar-Okamoto rat assessed as time required for persistence of hypotensive effect at 10 mg/kg, po; assay type: functional; how it was run: as §3
[27] = system: Canis familiaris; assay: Hypotensive activity in conscious renal hypertensive dog assessed as maximum change in mean blood pressure at 5 mg/kg, po measured for 8 hrs relative to control; assay type: functional, Canis lupus familiaris; how it was run: as §2
[28] = system: Canis familiaris; assay: Hypotensive activity in conscious renal hypertensive dog assessed as maximum change in mean blood pressure at 2.5 mg/kg, po measured for 8 hrs relative to control; assay type: functional, Canis lupus familiaris; how it was run: as §2
[29] = system: Rattus norvegicus; assay: Hypotensive activity in spontaneously hypertensive Wistar-Okamoto rat assessed as maximum change in mean blood pressure at 5 mg/kg, po relative to control; assay type: functional; how it was run: as §1
[30] = system: Canis familiaris; assay: Hypotensive activity in conscious renal hypertensive dog assessed as time required for persistence of hypotensive effect at 2.5 mg/kg, po measured for 8 hrs; assay type: functional, Canis lupus familiaris; how it was run: as §5
[31] = system: Rattus norvegicus; assay: Hypotensive activity in spontaneously hypertensive Wistar-Okamoto rat assessed as time required for persistence of hypotensive effect at 5 mg/kg, po; assay type: functional; how it was run: as §3
[32] = system: Canis familiaris; assay: Hypotensive activity in conscious renal hypertensive dog assessed as time required for persistence of hypotensive effect at 10 mg/kg, po measured for 8 hrs; assay type: functional, Canis lupus familiaris; how it was run: as §5

Compound	minimal effective dose [1] [mg/kg]	Activity [2] [mmHg]	Activity [3] [mmHg]	Time [4] [h]	Activity [5]	Activity [6]	LD50 at 168 h [7] [mg/kg]	Activity [9]	Activity [11] [mmHg]	Time [12] [h]	Time [13] [h]	Time [14] [h]	Time [15] [h]	LD50 at 168 h [16] [mg/kg]	Activity [17] [mmHg]	Activity [18] [mmHg]	fold change (FC) [19]	Activity [20]	further results
CC(C)(C)/N=C(/NC#N)Nc1cccnc1	0.1	-72	-25	4	Non-toxic	Non-toxic	> 1000	Active	-45	>8	4	6	2	278	-37	-26	100	Non-toxic	Time [8]: 6 h; Activity [10]: -62 mmHg
CCC(C)(C)/N=C(/S)Nc1cccnc1														460					Activity [21]: -43 mmHg; Activity [22]: -69 mmHg; Activity [23]: -35 mmHg; Time [24]: 2 h; Time [25]: 2 h; Time [26]: >4 h; Activity [27]: -28 mmHg; Activity [28]: -14 mmHg; Activity [29]: -47 mmHg; Time [30]: 2 h; Time [31]: 2 h; Time [32]: 4 h
CCC(C)(C)/N=C(\NC#N)Nc1cccnc1	0.1	>-100	-41	2				Active	-69	4	>6	4	4		-72	-27	100		
CCC(C)(C)NC(=NC#N)Nc1cccnc1					Non-toxic	Non-toxic	> 1000							14				Non-toxic	
